Active and inactive are the calls of the source. The calls are words filed in the database; no cut-off is given here.
Experiments:
[1] = Metabolic stability in mouse liver microsomes assessed as parent compound remaining after 30 mins; assay type: ADME, Microsome; settings: for remaining at 0.5 h: liver microsomes, read-out: Stabilty; for Stabilty: microsomes, 0.5 h
Method in brief: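 Compound incubated with mouse liver microsomes for 30 minutes at 37 °C, with dextromethorphan as positive control. Read-out is the percentage of unmodified compound remaining at 30 min.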

[2] = Metabolic stability in mouse liver microsomes assessed as half life; assay type: ADME, Microsome; settings: for half-life: liver microsomes
Method in brief: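 Half-life in mouse liver microsome assays was calculated from the amount of compound remaining over time, with dextromethorphan as positive control.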

[3] = Induction of heat shock response in human HeLa C3 cells assessed as effect on HSP72 expression at 3 to 30 uM incubated for 24 hrs by Western blot analysis; assay type: cell-based; settings: hela c3, 24 h, dose 3-30 µM
Method in brief: (§1)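 Cells treated for 24 h at the indicated concentrations, then lysed; total tau, Hsp72 and Hsp90 levels analyzed by Western blot. HeLaC3 cells over-express 0N4R tau. SH-SY5Y cells express tau at physiological levels.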

HeLa C3 = experiment: Inhibition of HSP70 in human HeLa C3 cells assessed as degradation of tau at >10 uM incubated for 24 hrs by Western blot analysis; assay type: cell-based; settings: dose microM >10, time 24.0 hrs; method in brief: as §1
SH-SY5Y [4] = experiment: Inhibition of HSP70 in human SH-SY5Y cells assessed as degradation of tau at 3 to 30 uM incubated for 24 hrs by Western blot analysis relative to control; assay type: cell-based; settings: dose 3-30 µM; method in brief: as §1
SH-SY5Y [5] = experiment: Induction of heat shock response in human SH-SY5Y cells assessed as effect on HSP72 expression at 3 to 30 uM incubated for 24 hrs by Western blot analysis; assay type: cell-based; settings: dose 3-30 µM; method in brief: as §1
[6] = Induction of heat shock response in human HeLa C3 cells assessed as effect on HSP90 expression at 3 to 30 uM incubated for 24 hrs by Western blot analysis; assay type: cell-based; settings: hela c3, 24 h, dose 3-30 µM; method in brief: as §1
SH-SY5Y [7] = experiment: Induction of heat shock response in human SH-SY5Y cells assessed as effect on HSP90 expression at 3 to 30 uM incubated for 24 hrs by Western blot analysis; assay type: cell-based; settings: dose 3-30 µM; method in brief: as §1

## CCn1c(=O)/c(=C2\Sc3cc(F)ccc3N2C)s/c1=C\c1ccccn1
[1]
  remaining at 0.5 h: 5%

## CCn1c(=O)/c(=C2\Sc3c(Cl)cccc3N2C)s/c1=C\c1ccccn1
[1]
  remaining at 0.5 h: 17%

## CCn1c(=O)/c(=C2\Sc3ccc(Cl)cc3N2C)s/c1=C\c1ccccn1
[1]
  remaining at 0.5 h: 37%
[2]
  half-life: 17 min

## CCn1c(=O)/c(=C2\Sc3c(F)cccc3N2C)s/c1=C\c1ccccn1
[1]
  remaining at 0.5 h: 12%

## COc1ccc2c(c1)[C@]13CCCC[C@@H]1[C@H](C2)N(C)CC3 [DEXTROMETHORPHAN]
[2]
  half-life: 25 min

## CCn1c(=O)/c(=C2\Sc3cc(Cl)ccc3N2C)s/c1=C\c1ccncc1
[1]
  remaining at 0.5 h: 39%
[2]
  half-life: 22 min

## CCn1c(=O)/c(=C2\Sc3cccc(Cl)c3N2C)s/c1=C\c1ccccn1
[1]
  remaining at 0.5 h: 38%
[2]
  half-life: 23 min

## CCn1c(=O)/c(=C2\Sc3cccc(F)c3N2C)s/c1=C\c1ccccn1
[1]
  remaining at 0.5 h: 12%

## CCn1c(=O)/c(=C2\Sc3ccc(Cl)cc3N2C)s/c1=C\c1ccncc1
[3]
  Activity: Non-Toxic
HeLa C3
  inhibition: Active
SH-SY5Y [4]
  inhibition: 80%
[1]
  remaining at 0.5 h: 52%
[2]; microsomes
  t1/2: 36 min
SH-SY5Y [5]
  Activity: Non-Toxic
[6]
  Activity: Non-Toxic
SH-SY5Y [7]
  Activity: Non-Toxic

## CCn1c(=O)/c(=C2\Sc3cccc(F)c3N2C)s/c1=C\c1ccncc1
[1]
  remaining at 0.5 h: 33%

## CCn1c(=O)/c(=C2\Sc3cccc(Cl)c3N2C)s/c1=C\c1ccncc1
[1]
  Stabilty: Nd(Insoluble)

## CCn1c(=O)/c(=C2\Sc3c(F)cccc3N2C)s/c1=C\c1ccncc1
[1]
  remaining at 0.5 h: 30%

## CCn1c(=O)/c(=C2\Sc3ccccc3N2C)s/c1=C\c1ccncc1
[1]
  remaining at 0.5 h: 6%

## CCn1c(=O)/c(=C2\Sc3cc(F)ccc3N2C)s/c1=C\c1ccncc1
[1]
  remaining at 0.5 h: 13%

## CCn1c(=O)/c(=C2\Sc3c(Cl)cccc3N2C)s/c1=C\c1ccncc1
[1]
  Stabilty: Nd(Insoluble)

## CCn1c(=O)/c(=C2\Sc3ccccc3N2C)s/c1=C\c1ccccn1
[1]; BLD = below limit of detection
  Stabilty: Bld
[2]
  half-life: < 3 min

## CCn1c(=O)/c(=C2\Sc3ccc(F)cc3N2C)s/c1=C\c1ccccn1
[1]
  remaining at 0.5 h: 19%

## CCn1c(=O)/c(=C2\Sc3cc(Cl)ccc3N2C)s/c1=C\c1ccccn1
[1]
  remaining at 0.5 h: 13%

## CCn1c(=O)/c(=C2\Sc3ccc(F)cc3N2C)s/c1=C\c1ccncc1
[1]
  remaining at 0.5 h: 23%
